The source made the active and inactive calls. No cut-off for these calls is given here.
Columns and labels:
Cricetinae gen. sp. [1] = test: Compound at an oral dose of 2.5 mg/Kg was tested in vivo in hamster for the inhibition of elastase-induced lung hemorrhage by acute hemorrhagic assay; Not statistically significant; assay type: functional, organism-based; settings: Cricetulus griseus
Neutrophil elastase = biological target: T1, Neutrophil elastase (Homo sapiens, UniProt P08246); test: In vitro inhibition constant (Ki) against human leukocyte elastase (HLE-catalyzed hydrolysis of MeO-Suc-Ala-Ala-Pro-Ala-pNA)
T1 sequence (P08246 whole entry): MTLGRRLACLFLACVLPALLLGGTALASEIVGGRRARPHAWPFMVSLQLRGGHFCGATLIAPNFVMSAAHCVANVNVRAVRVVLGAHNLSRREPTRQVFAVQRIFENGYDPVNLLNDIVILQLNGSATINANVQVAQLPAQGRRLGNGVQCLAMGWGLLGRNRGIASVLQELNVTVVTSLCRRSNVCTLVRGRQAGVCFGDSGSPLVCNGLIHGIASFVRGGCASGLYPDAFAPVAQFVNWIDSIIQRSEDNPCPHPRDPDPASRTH

Cricetinae gen. sp. [2] = test: Compound at an intratracheal dose of 100 nM was tested in vivo in hamster for the inhibition of elastase-induced lung hemorrhage by acute hemorrhagic assay; assay type: functional, Cricetulus griseus
Summary of the method: (§1)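 Hamster acute hemorrhagic assay: test agent given intratracheally at 100 nmol/animal 30 min before intratracheal instillation of 50 μg HLE. Read-out is percent inhibition of elastase-induced lung hemorrhage versus controls. Significance is by Student's t test, P < 0.05; NS means not significant at that dose.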

Cricetinae gen. sp. [3] = test: Compound at an intratracheal dose of […] was tested in vivo in hamster for the inhibition of elastase-induced lung hemorrhage by acute hemorrhagic assay; Not statistically significant; assay type: functional, organism-based; settings: Cricetulus griseus; summary of the method: as §1
Cricetinae gen. sp. [4] = test: Compound at an oral dose of 5 mg/Kg was tested in vivo in hamster for the inhibition of elastase-induced lung hemorrhage by acute hemorrhagic assay; Not statistically significant; assay type: functional, organism-based; settings: Cricetulus griseus

SMILES	Ki (Neutrophil elastase)	inhibition (Cricetinae gen. sp. [1])	Inhibition (Cricetinae gen. sp. [2])	inhibition (Cricetinae gen. sp. [3])	inhibition (Cricetinae gen. sp. [4])
CC(C)C(NC(=O)Cn1c(-c2ccccc2)ccc(NS(=O)(=O)c2ccccc2)c1=O)C(=O)C(F)(F)F (stereo unspecified)	–	–	–	inactive	inactive
CC(=O)Nc1ccc(S(=O)(=O)Nc2ccc(-c3ccccc3)n(CC(=O)NC(C(=O)C(F)(F)F)C(C)C)c2=O)cc1 (stereo unspecified)	–	–	95%	–	–
CC(C)C(NC(=O)Cn1c(-c2ccccc2)ccc(NC=O)c1=O)C(=O)C(F)(F)F (stereo unspecified)	–	–	–	inactive	–

Continued, in another order:

Ki (Neutrophil elastase)	SMILES	inhibition (Cricetinae gen. sp. [1])	Inhibition (Cricetinae gen. sp. [2])	inhibition (Cricetinae gen. sp. [3])	inhibition (Cricetinae gen. sp. [4])
18 nM	Cc1ccccc1S(=O)(=O)NC(=O)c1ccc(S(=O)(=O)Nc2ccc(-c3ccccc3)n(CC(=O)NC(C(=O)C(F)(F)F)C(C)C)c2=O)cc1 (stereo unspecified)	inactive	97%	–	–
9.4 nM	CC(C)C(NC(=O)Cn1c(-c2ccccc2)ccc(NS(=O)(=O)c2ccc(C(=O)NS(=O)(=O)c3ccc(Cl)cc3)cc2)c1=O)C(=O)C(F)(F)F (stereo unspecified)	inactive	96%	–	–
8 nM	COc1ccc(S(=O)(=O)N[C@H](C(=O)N2CCC[C@H]2C(=O)NC(C(=O)C(F)(F)F)C(C)C)C(C)C)cc1 (stereo partly specified)	–	–	–	–
